Experimental data gathered from unrelated publications.
Each line is one published result; the experiments were not run side by side. Converted amounts (≈) assume the structure as drawn.
Organism: Escherichia coli

Compound	test	test system	conditions	measurement	value
Cc1ccc(-n2cc(COc3cccc4cccnc34)nn2)cc1	microbial growth, broth dilution	ATCC25922	–	IC50	176 µg/mL
O=C(Sc1cccccc1=O)c1cccc(C(F)(F)F)c1	microbial growth, broth dilution	ATCC35218	–	MIC80	19.8 µM (≈ 6.14 µg/mL)
COc1c(C)c(OS(=O)(=O)c2ccc3ccccc3c2)c(C)c(OS(=O)(=O)c2ccc3ccccc3c2)c1C(=O)/C=C/c1ccccc1	microbial growth, well diffusion	ATCC25922	5 µg/mL	inhibition zone	12 mm
C=CCCCCCCCCCCCC(O)CC(O)CO (stereo not drawn)	microbial growth, broth dilution	ATCC35218	–	IC50	> 200 µg/mL
CCCc1ccsc1-c1ccc(O)c(O)c1	microbial growth	AS19	10 h	IC50	15.4 µM
O=C(N/N=C/c1ccc([N+](=O)[O-])o1)c1ccc(O)cc1	microbial growth	ATCC 8739, ATCC8739	–	MIC90	> 1000 µg/mL
COc1cc(C=Cc2cc(-c3ccccc3)nc(O)n2)ccc1O	microbial growth, disc diffusion	ATCC25922	250 µg/mL	inhibition zone	6 mm
CCCCCCCCCC(=O)Oc1c(C)c(O)c(C(=O)/C=C/c2ccccc2)c(OC)c1C	microbial killing, broth dilution	ATCC25922	–	MBC	> 5000 µg/mL
Cc1ccc(S(=O)(=O)Oc2cccc3cccnc23)cc1	microbial growth, broth dilution	ATCC25922	–	IC50	133 µg/mL
CC(C)Oc1c(NC(=O)c2ccc(NC(=O)[C@H](CC(N)=O)NC(=O)c3ccc(NC(=O)C(C)Oc4ccc(C#N)cc4)cc3)cc2)ccc(C(=O)Nc2ccc(C(=O)O)cc2)c1O (stereo partly drawn)	microbial growth	DSM1116	–	MIC	0.06 µg/mL (≈ 0.0701 µM)
CCCCS(=O)(=O)Oc1cccc2cccnc12	microbial growth, broth dilution	ATCC25922	–	IC50	194 µg/mL
Cc1ccc2nc(-c3ccco3)[nH]c2c1	microbial growth, broth dilution	ATCC25922	–	MIC	128 µg/mL (≈ 646 µM)
COc1c(C)c(OCc2ccccc2)c(C)c(O)c1C(=O)/C=C/c1ccccc1	microbial killing, broth dilution	ATCC25922	–	MBC	> 5000 µg/mL
COc1c(N2C[C@@H]3CCCN[C@@H]3C2)c(F)cc2c(=O)c(C(=O)O)cn(C3CC3)c12	microbial growth	ATCC35218	–	MIC90	0.06 µg/mL (≈ 0.149 µM)
COc1cc(C=CC(=O)CC(c2ccc(N(C)C)cc2)n2ccnc2)ccc1O (stereo not drawn)	microbial growth, disc diffusion	ATCC25922	500 µg/mL	inhibition zone	8.67 mm
Cc1ccc2nc(-c3cc(Br)ccc3O)[nH]c2c1	microbial growth, broth dilution	ATCC25922	–	MIC	64 µg/mL (≈ 211 µM)
Fc1ccc(-n2cc(COc3cccc4cccnc34)nn2)cc1	microbial growth, broth dilution	ATCC25922	–	IC50	405 µg/mL
N=C(N)c1ccccc1OCCCCCOc1ccccc1C(=N)N	microbial growth, broth dilution	BW25113	–	MIC	> 200 µg/mL
O=C(O)c1cn(C2CC2)c2cc(N3CCNCC3)c(F)cc2c1=O	microbial growth, broth dilution	ATCC25922	–	IC50	0.125 µg/mL
CC(C)Oc1c(NC(=O)c2ccc(NC(=O)[C@H](CC(N)=O)NC(=O)c3ccc(NC(=O)c4ccc(C#N)cc4)cc3)cc2)ccc(C(=O)Nc2ccncc2)c1O	microbial growth	DSM1116	–	MIC	> 64 µg/mL
Cc1ccc(C(C)C)cc1OCc1cn(-c2ccccc2)nn1	microbial growth, broth dilution	ATCC25922	–	IC50	249 µg/mL

Compound	test	test system	conditions	measurement	value
Cc1cc(N)c2ccccc2[n+]1CCCCCCCCCC[n+]1c(C)cc(N)c2ccccc21	microbial growth, disc diffusion	–	50 µg/disc	inhibition zone	0 mm
CC(C)CC1NC(=O)C(C(=O)NC(C(=O)NC2C(=O)N3C2SC(C)(C)C3C(=O)O)c2ccccc2)=C1O (stereo not drawn)	microbial growth, well diffusion	BW25113	200 µM	inhibition zone	9 mm
O=C1C=C(OCc2cn(-c3ccccc3)nn2)C(=O)c2ccccc21	microbial growth, broth dilution	ATCC25922	–	IC50	99.5 µg/mL
N=C(N)c1ccccc1OCc1ccc(COc2ccccc2C(=N)N)cc1	microbial growth	BW25113	–	MIC	> 200 µg/mL
CC1(C)S[C@@H]2[C@H](NC(=O)C(C(=O)O)c3ccccc3)C(=O)N2[C@H]1C(=O)O (stereo partly drawn)	microbial growth, well diffusion	BW25113	200 µM	inhibition zone	15 mm
N=C(N)c1cccc(OCc2ccc(COc3cccc(C(=N)N)c3)cc2)c1	microbial growth, broth dilution	W3110	–	MIC	> 200 µg/mL
CCCCCCCCCCCC(=O)Oc1c(C)c(O)c(C(=O)/C=C/c2ccccc2)c(OC)c1C	microbial killing, broth dilution	ATCC25922	–	MBC	> 5000 µg/mL
O=[N+]([O-])c1ccc(-c2nc3ccccc3n2Cc2ccccc2)cc1	microbial growth, broth dilution	ATCC25922	–	MIC	64 µg/mL (≈ 194 µM)
Cc1c(NC(=O)CC2=NC(=O)CS2)c(=O)n(-c2ccccc2)n1C	microbial killing, broth dilution	–	–	MBC	0.5 µg/mL (≈ 1.45 µM)
C[C@H]1COc2c(N3CCN(C)CC3)c(F)cc3c(=O)c(C(=O)O)cn1c23	microbial growth	ATCC25922	–	MIC	0.04 µg/mL (≈ 0.111 µM)
Cc1ccc(C(C)C)cc1OCc1cn(-c2ccc(S(N)(=O)=O)cc2)nn1	microbial growth, broth dilution	ATCC25922	–	IC50	289 µg/mL
COc1cc(C=CC(=O)CC(c2ccc([N+](=O)[O-])cc2)n2ccnc2)ccc1O (stereo not drawn)	microbial growth, disc diffusion	ATCC25922	500 µg/mL	inhibition zone	10.3 mm
O=C(N[C@H](CO)[C@H](O)c1ccc([N+](=O)[O-])cc1)C(Cl)Cl	microbial growth	ATCC35218	–	MIC90	0.98 µg/mL (≈ 3.03 µM)
N=C(N)c1ccc(OCCSCCOc2ccc(C(=N)N)cc2)cc1	microbial growth, broth dilution	BW25113	–	MIC	> 200 µg/mL
CC(C)c1cccc(=O)c(O)c1	microbial growth, broth dilution	ATCC35218	–	MIC80	44.4 µM (≈ 7.29 µg/mL)
N=C(N)c1ccc(OCc2ccccc2COc2ccc(C(=N)N)cc2)cc1	microbial growth, broth dilution	W3110	–	MIC	> 200 µg/mL
Fc1ccc(-c2nc3ccccc3[nH]2)cc1	microbial growth, broth dilution	ATCC25922	–	MIC	256 µg/mL (≈ 1210 µM)
COc1c(C)c(OS(=O)(=O)c2ccc3ccccc3c2)c(C)c(O)c1C(=O)/C=C/c1ccccc1	microbial killing, broth dilution	ATCC25922	–	MBC	> 5000 µg/mL
CC1(C)SC2C(NC(=O)C(NC(=O)C3=C(O)C(Cc4ccsc4)NC3=O)c3ccccc3)C(=O)N2C1C(=O)O (stereo not drawn)	microbial growth, well diffusion	BW25113	200 µM	inhibition zone	10 mm
O=C(Cc1ccccc1)Sc1cccccc1=O	microbial growth, broth dilution	ATCC35218	–	MIC80	19.8 µM (≈ 5.08 µg/mL)
c1cncc(-c2nc3ccccc3[nH]2)c1	microbial growth, broth dilution	ATCC25922	–	MIC	64 µg/mL (≈ 328 µM)
